# Data taken from PubChem BioAssay AID588485 (Southern Research Specialized Biocontainment Screening …, 2011).
# “And” between values parts separate entries of the source, which are not always exact repeats. Identical values can stand only once. The source made the active and inactive calls.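 How the source made its calls: active means CPE inhibition of 50% or more; inactive means the rest.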
# Legend:
# [1] = tested on: HEp-2 RSV Long CPE inhibition, luminescence viability; assay: antiviral activity against respiratory syncytial virus – cell-based, synthesized compounds, set 14, dose response (AID 588485)
# How it was run: (§1)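 test system = HEp-2 human cells infected with RSV strain Long | times = 6 days compound and virus exposure at 37 °C | technique = luminescence-based measurement of virus-induced cytopathic effect | read-out basis = percent CPE inhibition versus controls, IC50 by 4-parameter fit fixed 0/100 | control set = uninfected cell-only wells and infected virus control wells | replication = triplicate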
# [2] = as above; settings: HEp-2 RSV Long CPE inhibition, luminescence viability; at 50 µM (top of the series)
# How it was run: as §1
Compound,IC50 [1],CPE inhibition [2]
CC(C)c1ccc(Cn2c(=O)n(Cc3ccc(C(=O)NCc4ccco4)cc3)c(=O)c3ccccc32)cc1,1350 nM,–
O=C(O)c1ccc(Cn2c(=O)n(Cc3ccc(C(=O)NCC4COC4)cc3)c(=O)c3ccccc32)cc1,–,0.24% (inactive) and 0.09% (inactive)
COCCCNC(=O)c1ccc(Cn2c(=O)c3ccccc3n(Cc3ccc([N+](=O)[O-])cc3)c2=O)cc1,460 nM,–
CN(C)c1ccc(Cn2c(=O)n(Cc3ccc(C(=O)NCC4COC4)cc3)c(=O)c3ccccc32)cc1,1250 nM,–
